Screens deposited in PubChem by Johns Hopkins Ion Channel Center.
This is a sample that favours compounds with a hit; in the whole collection about 3.5% have one here.
RGS4 block = RGS4 inhibitors, primary screen, cell-based, HEK293 M3R inducible RGS4, calcium flux; B-score at 10 µM; 0.45% of 310,000 active; Fluo-4 calcium flux; hits give high values; triggered by carbachol at its EC20;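 active means B-score, a plate-corrected calcium signal, over three deviations above library mean, with baseline fluorescence within five deviations of library mean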;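 further: RGS4 expression induced by doxycycline in cells with stable M3 receptor; B-score is computed from the integrated fluorescence ratio over baseline after carbachol; higher B-score means a larger calcium signal and so more RGS4 inhibition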
Target sequence (P49798 whole entry, looked up): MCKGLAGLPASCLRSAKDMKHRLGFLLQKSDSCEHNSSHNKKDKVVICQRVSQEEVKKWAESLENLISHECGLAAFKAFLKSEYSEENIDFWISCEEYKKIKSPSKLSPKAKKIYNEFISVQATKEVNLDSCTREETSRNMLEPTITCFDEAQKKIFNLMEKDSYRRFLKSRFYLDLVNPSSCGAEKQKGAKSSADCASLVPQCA
MrgX1 antag = antagonists of human MrgX1 receptor, primary screen, HEK293 cells, Fluo-4 calcium flux | 1.3% of 310,000 active | Mas-related G-protein coupled receptor member X1 (Homo sapiens), Q96LB2 | B-score at 10 µM | BAM8-22 antagonism; hits give low values | AID 588676, 2011;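 active means calcium-response B-score plate-corrected more than 3 library SD below zero, starting fluorescence within 5 deviations, no agonist response on first addition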;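 further: peak minus trough fluorescence over baseline after final BAM8-22 challenge near maximal dose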
Target sequence (Q96LB2 whole entry, looked up): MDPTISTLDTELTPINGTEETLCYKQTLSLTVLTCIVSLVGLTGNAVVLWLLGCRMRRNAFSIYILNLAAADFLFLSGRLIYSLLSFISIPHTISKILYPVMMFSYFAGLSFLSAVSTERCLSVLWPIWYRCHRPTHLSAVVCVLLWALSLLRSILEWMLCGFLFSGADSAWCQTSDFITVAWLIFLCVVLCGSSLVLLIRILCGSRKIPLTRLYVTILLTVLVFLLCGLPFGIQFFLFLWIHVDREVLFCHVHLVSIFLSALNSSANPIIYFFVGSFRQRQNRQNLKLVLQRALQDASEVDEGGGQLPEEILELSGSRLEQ
MrgX1 PAM = positive allosteric modulators of MrgX1, primary screen, HEK293 cells, Fluo-4 calcium flux; Mas-related G-protein coupled receptor member X1 (Homo sapiens), Q96LB2; FDSS; hits give high values; B-score at 10 µM; 0.63% of 310,000 active; AID 588675, 2011;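 active means plate-corrected calcium response at least 3 library SD above typical, normal starting fluorescence, not activating the receptor alone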;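 further: compound read alongside a low EC10 to EC30 dose of BAM8-22 agonist; peak minus trough fluorescence over baseline measured at the second addition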
RGS4 act = RGS4 potentiators or activators, primary screen, cell-based, HEK293 M3R inducible RGS4, calcium flux | 0.92% of 310,000 active | AID 463111, 2010 | B-score at 10 µM | carbachol calcium flux Fluo4; hits give low values;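 active means B-score of the integrated calcium signal more than 4 SD below the library mean, with starting fluorescence not abnormally high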;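 further: negative B-score means reduced calcium response which marks RGS4 activation or potentiation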
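test system = M3R-expressing HEK293 line, RGS4 induced by doxycycline | probe or stimulus = carbachol at ECmax as muscarinic agonist stimulus | timing = dye loading 30 min 37 °C, buffer rest 30 min RT | signal = calcium dye Fluo4 fluorescence | evaluation = B score from integrated fluorescence ratio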
MrgX1 ag = agonists of human MrgX1 receptor, primary screen, HEK293 cells, Fluo-4 calcium flux; Fluo-4 calcium fluorescence, agonist mode; hits give high values; B-score at 10 µM; 0.44% of 310,000 active;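 active means calcium response B-score plate-corrected fluorescence ratio at least 3 library SD, with starting fluorescence B-score inside 5 SD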
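System – MrgX1-expressing HEK293 cells · Incubation – cells plated overnight, dye loaded 0.5 h 37 °C, 0.5 h room temperature · Technique – kinetic Fluo-4 NW fluorescence of intracellular calcium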
MrgX1 PAM conf = MrgX1 positive allosteric modulators, duplicate retest, confirmation, HEK293 cells, Fluo-4 calcium flux; shares compounds with MrgX1 PAM; Fluo-4 calcium fluorescence, FDSS; activation (ratio percentage), % at 10 µM; 13% of 1,200 active; AID 602413, 2012;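 active means ratio at least 3 SD above the weak peptide control, stable starting fluorescence, no direct agonism earlier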;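 further: compound followed by low BAM8-22 agonist challenge near EC20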
HEK293 Ca flux = nonspecific calcium signal in parental HEK293, confirmation, counter-screen for MrgX1 antagonist project, parental HEK293 cells, Fluo-4 calcium flux. shares compounds with MrgX1 antag. Fluo-4 calcium fluorescence, FDSS. fluorescence ratio F(max-min)/F0 at 10 µM. 2% of 4,000 active. AID 624111, 2012;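 active means duplicate-averaged calcium fluorescence ratio at least three times the standard deviation of buffer wells, a nonspecific response in parental cells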
HEK293 Ca counter = calcium response in parental HEK293 cells, primary screen, counter-screen for MrgX1 allosteric activator project, cell-based, Fluo-4 calcium flux, duplicate; shares compounds with MrgX1 antag; Fluo-4 fluorescence ratio; hits give high values; fluorescence ratio F(max-min)/F0 at 10 µM; 0.4% of 4,000 active; AID 624114, 2012;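 active means calcium fluorescence ratio, averaged over duplicates, at least 3 SD of the buffer-well ratio, meaning a nonspecific response in receptor-free cells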;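 further: untransfected parental HEK293 lacking MrgX1 used as counterscreen for MrgX1 allosteric activators; fluorescence change taken during the second addition on a kinetic imager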
HEK293 Ca cntr2 = calcium response in parental HEK293 cells, primary screen, counter-screen for MrgX1 agonist project, cell-based, Fluo-4 calcium flux, duplicate, agonist mode; shares compounds with MrgX1 antag; Fluo-4 calcium fluorescence (FDSS); hits give high values; fluorescence ratio F(max-min)/F0 at 10 µM; 8.7% of 4,000 active; AID 624115, 2012;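 active means calcium fluorescence ratio at least three times the spread of buffer wells, meaning a non-specific response in parental cells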
Numbers without * were called inactive; i = inactive; . = not tested or not shown.

SMILES | RGS4 block | MrgX1 antag | MrgX1 PAM | RGS4 act | MrgX1 ag | MrgX1 PAM conf | HEK293 Ca flux | HEK293 Ca counter | HEK293 Ca cntr2
COC(=O)C(CCSC)NC(=O)c1cn(-c2ccc(OC)cc2)c(=O)c2ccccc12 (stereo not drawn) | i | i | i | i | i | . | . | . | .
CCCCCCc1cc2cc(-c3nnc(-c4ccccc4OC)o3)c(=O)oc2cc1O | i | i | i | i | i | . | . | . | .
CCN1CCN(CC(=O)Nc2ccc(Cl)c(Cl)c2)C(=O)C1=O | i | i | 7.7* | i | i | i | i | i | i
COC(=O)C1=C(C)N(Cc2ccco2)C(=O)N[C@@H]1c1ccco1 | i | i | i | i | i | . | . | . | .
S=C(NCCCN1CCOCC1)Nc1cccc(Cl)c1 | i | i | 11* | i | i | i | i | i | i
Cc1ccc(N(CCC#N)C(=O)COC(=O)C2CCN(c3ccc(C(F)(F)F)cn3)CC2)cc1 | i | i | i | i | i | . | . | . | .
O=C(Nc1c(F)cccc1F)c1ccc2c(c1)CCN2S(=O)(=O)c1ccccc1 | i | i | i | i | i | . | . | . | .
COc1ccc(Cc2nnc(SCC(=O)NC3(C#N)CCCCC3)n2N)cc1 | i | i | i | i | i | . | . | . | .
CC12COC3(C(=O)Nc4ccccc4)CC1CCC32C (stereo not drawn) | i | i | 9.7* | i | i | i | i | i | i
COc1ccc(-c2cn(-c3ccccc3)nc2CO)cc1 | i | i | 8.6* | i | i | i | i | i | i
COc1ccc(NC(=O)COC(=O)CCNS(=O)(=O)c2ccccc2)cc1OC | i | i | i | i | i | . | . | . | .
C=CCOc1c(CCC)cc(CCC)cc1C(N)=O | i | i | 24* | i | i | i | i | i | i
CC(C)CNC(=O)c1cccc(NC(=O)CSc2ccccc2)c1 | i | i | i | i | i | . | . | . | .
N=C1/C(=C/c2ccc(OCc3ccccc3F)cc2)C(=O)N=C2SC(CC(=O)N3CCOCC3)=NN12 | i | i | 35* | i | i | 21%* | i | i | i
CC1Cc2ccccc2N1C(=O)C1CCCN(S(=O)(=O)c2cccc3cccnc23)C1 (stereo not drawn) | . | i | 8.9* | . | i | 8.6%* | i | i | i
CCN1CC2=C(OC(N)=C(C#N)C2c2ccccc2)/C(=C\c2ccccc2)C1 (stereo not drawn) | i | i | 22* | i | i | i | i | i | i
COc1ccc(NC(=O)C(NC(=O)c2ccc(C)cc2)c2ccccc2)cc1 (stereo not drawn) | i | i | i | i | i | . | . | . | .
CCN(C(=O)c1c(N)cnn1C)c1ccccc1 | i | i | 10* | i | i | i | i | i | i
CCCCn1c(N)c(N(CCC(C)C)C(=O)c2ccc(C)c(S(=O)(=O)N3CCOCC3)c2)c(=O)[nH]c1=O | i | i | i | i | i | . | . | . | .
Cc1ccc(NC(=O)c2ccc(NS(=O)(=O)c3c(C)noc3C)cc2)cc1C | i | i | 13* | i | i | 2.3%* | i | i | i
Cc1cccc(/C(N)=N/OC(=O)COc2ccc(Cl)cc2)c1 | i | i | i | i | i | . | . | . | .
O=C(Cc1ccc(Br)cc1)N(Cc1ccccc1)c1ccccn1 | i | i | 7.3* | i | i | i | i | i | i
CCOc1ccc(N=c2scc(-c3ccc(OC)cc3)n2CCO)cc1 | i | i | i | i | i | . | . | . | .
O=C(CCC(=O)N1CCN(Cc2ccccc2)CC1)Nc1nnc(C2CCCCC2)s1 | i | i | i | i | i | . | . | . | .
Oc1ccc(NC(=S)Nc2ccc(O)cc2)cc1 | i | i | 10* | i | i | i | i | i | i
SMILES | RGS4 block | MrgX1 antag | MrgX1 PAM | RGS4 act | MrgX1 ag | MrgX1 PAM conf | HEK293 Ca flux | HEK293 Ca counter | HEK293 Ca cntr2
O=C(Nc1ccccc1F)Nc1ccccc1F | i | i | 7.2* | i | i | i | i | i | i
Cc1cc(NC2CCCC2)n2nc(C)c(-c3ccccc3)c2n1 | i | i | 6.8* | i | i | i | i | i | i
CCN(CC)S(=O)(=O)c1ccc2nc(SC)sc2c1 | i | i | 13* | i | i | i | i | i | i
Cc1ccc(C)c(-c2cc(C(=O)Nc3cccc(C(=O)O)c3)c3ccccc3n2)c1 | i | i | i | i | i | . | . | . | .
Cc1oc2ccc(O)cc2c1C(=O)c1ccc(F)cc1 | i | i | 6.8* | i | i | i | i | i | i
Cc1ccc(Nc2nc(N)nc(CN3CCN(Cc4ccc5c(c4)OCO5)CC3)n2)c(C)c1 | i | i | i | i | i | . | . | . | .
CS(=O)(=O)N(CC(=O)N1CCN(c2ccc(F)cc2)CC1)c1ccc(F)c(Cl)c1 | i | i | 6.8* | i | i | i | i | i | i
O=S(=O)(NC(=S)NC1CCCCC1)c1ccc(Cl)cc1 | i | i | 17* | i | i | 23%* | i | i | i
Cc1ccc(C(=O)Nc2ncnc3sc4c(c23)CCCCC4)cc1 | i | i | 6.7* | i | i | 8.1%* | i | i | i
Cc1cc(C)cc(OCC(O)CN2CCC(CN3C(=O)c4cccc5cccc(c45)C3=O)CC2)c1 (stereo not drawn) | i | i | i | i | i | . | . | . | .
Nc1ccccc1C(=O)NC12CC3CC(CC(C3)C1)C2 | i | i | 10* | i | i | i | i | i | i
